Experimental data from ChEMBL document CHEMBL1177667, “Novel anti-viability ceramide analogs: design, synthesis, and structure-activity relationship studies of substituted (S)-2-(benzylideneamino)-3-hydroxy-N-tetradecylpropanamides” (Bioorg Med Chem, 2010).

Experiments:
[1] = Cytotoxicity against human MCF-7TN-R cells assessed as reduction in cell viability after 24 hrs by MTT assay; type: functional, cell-based
[2] = system: HEK293; test: Cytotoxicity against HEK293 cells assessed as reduction in cell viability; type: cell-based; details: Homo sapiens
Procedure, shortened: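 MTT viability assay on non-tumorigenic human kidney cells, run by the same protocol as the breast cancer line. Cells were seeded at […] per well in phenol-free DMEM with 5% FBS and left to adhere overnight. Compounds were given at 0.1–100 µM for 24 h, then MTT (5 mg/mL) for 4 h. Cells were lysed in 20% SDS/50% DMF and read at 550 nm (reference 630 nm). Mean ±SE of four independent experiments.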

CCCCCCCCCCCCCCNC(=O)[C@H](CO)/N=C/c1ccccc1O
IC50 [1]: 19 µM | IC50 [2]: 80.8 µM

CCCCCCCCCCCCCCNC(=O)[C@H](CO)NCc1ccccc1Cl
IC50 [1]: 43.7 µM

CCCCCCCCCCCCCCNC(=O)[C@H](CO)/N=C/c1ccc(C)cc1
IC50 [1]: 102 µM | IC50 [2]: 47.3 µM

CCCCCCCCCCCCCCNC(=O)[C@H](CO)/N=C/c1cccc(OC)c1
IC50 [1]: 31.2 µM | IC50 [2]: 77.3 µM

CCCCCCCCCCCCCCNC(=O)[C@H](CO)NCc1ccccc1[N+](=O)[O-]
IC50 [1]: 29.4 µM

CCCCCCCCCCCCCCNC(=O)[C@H](CO)/N=C/c1ccc(Cl)cc1
IC50 [1]: 27.5 µM | IC50 [2]: 77.7 µM

CCCCCCCCCCCCC/C=C/[C@@H](O)[C@H](CO)NC(=O)CCCCCCC
IC50 [1]: 8.59 µM

CCCCCCCCCCCCCCNC(=O)[C@H](CO)/N=C/c1ccccc1
IC50 [1]: 7.67 µM

CCCCCCCCCCCCCCNC(=O)[C@H](CO)/N=C/c1cccc(C)c1
IC50 [1]: 82.9 µM | IC50 [2]: 51.1 µM

CCCCCCCCCCCCCCNC(=O)[C@H](CO)/N=C/c1ccccc1Cl
IC50 [1]: 10.3 µM | IC50 [2]: 94.9 µM

CCCCCCCCCCCCCCNC(=O)[C@H](CO)/N=C/c1cccc([N+](=O)[O-])c1
IC50 [1]: 104 µM | IC50 [2]: 82.7 µM

CCCCCCCCCCCCCCNC(=O)[C@H](CO)/N=C/c1cccc(O)c1
IC50 [1]: 32.6 µM | IC50 [2]: 77.5 µM

CCCCCCCCCCCCCCNC(=O)[C@H](CO)/N=C/c1ccc(O)cc1
IC50 [1]: 19.3 µM | IC50 [2]: 71.7 µM

CCCCCCCCCCCCCCNC(=O)[C@H](CO)/N=C/c1cccc(Cl)c1
IC50 [1]: 24.1 µM | IC50 [2]: 77 µM

CCCCCCCCCCCCCCNC(=O)[C@H](CO)/N=C/c1ccccc1[N+](=O)[O-]
IC50 [1]: 21.7 µM | IC50 [2]: 82.6 µM

CCCCCCCCCCCCCCNC(=O)[C@H](CO)NCc1ccccc1O
IC50 [1]: 75.3 µM

CCCCCCCCCCCCCCNC(=O)[C@H](CO)/N=C/c1ccccc1C
IC50 [1]: 87.7 µM | IC50 [2]: 81.1 µM

CCCCCCCCCCCCCCNC(=O)[C@H](CO)/N=C/c1ccc(OC)cc1
IC50 [1]: 28.1 µM | IC50 [2]: 81.7 µM

CCCCCCCCCCCCCCNC(=O)[C@H](CO)/N=C/c1ccc([N+](=O)[O-])cc1
IC50 [1]: 216 µM | IC50 [2]: 49.5 µM

CCCCCCCCCCCCCCNC(=O)[C@H](CO)NCc1ccccc1OC
IC50 [1]: 100 µM

CCCCCCCCCCCCCCNC(=O)[C@H](CO)/N=C/c1ccccc1OC
IC50 [1]: 12.5 µM | IC50 [2]: 79.2 µM
